Results reported in paper PMC6427922 (Bioorganic & medicinal chemistry letters, 2018).
“Also recorded” adds a separate entry of the source. Like-named read-outs stand apart in the source and are kept apart here.

Experiments:
[1] = molecular target: T1, hM1 (Homo sapiens, UniProt P11229); format: cell-based; details: for M1 PAM activity in words (relative to 14 or comparators): hM1-CHO
T1 sequence (P11229 1-460): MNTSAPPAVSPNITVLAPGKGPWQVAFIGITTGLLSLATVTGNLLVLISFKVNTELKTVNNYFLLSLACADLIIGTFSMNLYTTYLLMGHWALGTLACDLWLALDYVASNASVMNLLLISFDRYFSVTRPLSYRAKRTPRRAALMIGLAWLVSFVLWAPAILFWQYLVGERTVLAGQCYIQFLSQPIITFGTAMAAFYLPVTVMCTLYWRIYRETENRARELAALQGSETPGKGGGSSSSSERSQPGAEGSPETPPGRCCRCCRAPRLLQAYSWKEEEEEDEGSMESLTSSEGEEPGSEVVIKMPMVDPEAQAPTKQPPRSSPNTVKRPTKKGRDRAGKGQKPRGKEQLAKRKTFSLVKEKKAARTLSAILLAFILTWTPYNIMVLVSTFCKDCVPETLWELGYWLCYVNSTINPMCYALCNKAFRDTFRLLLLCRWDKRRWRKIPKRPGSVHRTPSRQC
How it was run: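 Calcium mobilization in CHO cells expressing human M1, with a fixed EC20 concentration of acetylcholine present. Read-outs are EC50, pEC50 and ACh Max. Values are means of three independent experiments, each run in triplicate. Fold changes are expressed against a racemic reference compound.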

[2] = system: M3; details: read-out: M3 EC50; selectivity; cited from earlier work
[3] = Predicted hepatic clearance, human; format: in vitro ADME
[4] = system: M2; details: read-out: M2 EC50; selectivity; cited from earlier work
[5] = system: M5; details: read-out: M5 EC50; selectivity; cited from earlier work
[6] = Metabolite identification studies; format: in vitro ADME
[7] = system: M4; details: read-out: M4 EC50; selectivity; cited from earlier work
[8] = molecular target: T1, hM1; details: reference compound, racemate of 7; cited from earlier work
[9] = non-human primates; cited from earlier work
[10] = system: cognitive deficits induced by risperidone; details: cited from earlier work
[11] = system: M1; details: cells and native systems; cited from earlier work
[12] = mice; cited from earlier work
[13] = rats; cited from earlier work
[14] = system: NR1 knock-down mice; details: cited from earlier work

## O=C(N[C@H]1CCC[C@@H]1O)C1CN(Cc2ccc(-n3cccn3)cc2)c2ccccc2O1 (some centres unmarked) [25b]
[1]
  M1 PAM activity in words (relative to 14 or comparators): comparable activity

## O=C(N[C@H]1CCCC[C@@H]1O)C1CN(Cc2ccc(-n3cccn3)cc2)c2c(F)cccc2O1 (some centres unmarked) [compound 21]
[1]; relative to 14
  Fold decrease in M1 PAM activity relative to 14: ~ 3 fold

## O=C(N[C@H]1CCCC[C@@H]1O)C1CN(Cc2ccc(-n3cccn3)cc2)c2ccccc2O1 (some centres unmarked) [compound 14]
[2]
  EC50: > 30 µM
[3]
  Predicted hepatic clearance CLhep, human: 11.1 mL/min/kg
[4]
  EC50: > 30 µM
[5]
  EC50: > 30 µM
[6]
  Route of metabolism: P450-mediated debenzylation to afford 26
[7]
  EC50: > 30 µM
[8]
  M1 pEC50: 6.10 ± 0.13

## O=C(N[C@H]1CCCC[C@@H]1O)C1CN(Cc2ccc(-n3cccn3)nc2)c2ccccc2O1 (some centres unmarked) [compound 18]
[1]
  M1 PAM activity in words (relative to 14 or comparators): equipotent to 14

## O=C(Nc1ncccc1O)C1CN(Cc2ccc(-n3cccn3)cc2)c2ccccc2O1 (centres unmarked) [25j]
[1]
  M1 PAM activity in words (relative to 14 or comparators): equipotent to 14
[6]
  Route of metabolism: amide hydrolysis by esterases liberating 27

## O=C(N[C@H]1CCCC[C@@H]1O)C1CN(Cc2ccc(-n3cccn3)cc2)c2cccc(F)c2O1 (some centres unmarked) [compound 24]
[1]; relative to 14
  Fold increase in M1 PAM potency relative to 14: ~7 fold

## O=C(NC1CCOCC1)C1CN(Cc2ccc(-n3cccn3)cc2)c2ccccc2O1 (centres unmarked) [25d]
[1]; relative to pyran homolog 25c
  Fold loss in M1 PAM activity on deletion of the hydroxyl group on the pyran ring: ~ 34 fold

## O=C(N[C@H]1CCCCC1=O)C1CN(Cc2ccc(-n3cccn3)cc2)c2ccccc2O1 (some centres unmarked) [25f]
[1]
  M1 PAM activity in words (relative to 14 or comparators): retained reasonable M1 PAM activity

## O=C(N[C@H]1CCCC[C@@H]1O)[C@H]1CN(Cc2ccc(-n3cccn3)cc2)c2ccccc2O1 [compound 7]
[9]
  Cholinergic toxicity: devoid of cholinergic toxicity
[10]
  Reversal of cognitive deficits induced by atypical antipsychotics: reverse the cognitive deficits induced by atypical antipsychotics
[11]
  M1 agonism: devoid of M1 agonism; also recorded: devoid of agonist activity in native systems
[12]
  Cholinergic toxicity: devoid of cholinergic toxicity
[13]
  Cholinergic toxicity: devoid of cholinergic toxicity

## Cn1cc(-c2ccc(Cn3cc(C(=O)N[C@H]4CCCC[C@@H]4O)c4c(F)cc(F)cc43)cn2)cn1 [compound 6]
[14]
  Efficacy in NR1 knock-down mice: robust efficacy

## O=C(N[C@H]1CCCC[C@@H]1O)C1CN(Cc2ccc(-n3cccc3)nc2)c2ccccc2O1 (some centres unmarked) [28j]
[1]
  M1 PAM activity in words (relative to 14 or comparators): increase in M1 PAM potency

## Cn1nccc1-c1ccc(CN2CC(C(=O)N[C@H]3CCCC[C@@H]3O)Oc3ccccc32)cn1 (some centres unmarked) [28 k]
[1]
  M1 PAM activity in words (relative to 14 or comparators): active

## NC1CCCCC1NC(=O)C1CN(Cc2ccc(-n3cccn3)cc2)c2ccccc2O1 (centres unmarked) [25e]
[1]
  M1 PAM activity in words (relative to 14 or comparators): retained reasonable M1 PAM activity

## O=C(N[C@H]1CCCC[C@@H]1O)C1CN(Cc2ccc(-n3cccn3)cc2)c2cc(F)ccc2O1 (some centres unmarked) [compound 22]
[1]; relative to 14
  Fold increase in M1 PAM potency relative to 14: ~ 3 fold

## O=C(N[C@H]1CCCC[C@@H]1O)C1Cc2ccccc2N(Cc2ccc(-n3cccn3)cc2)C1 (some centres unmarked) [compound 15]
[1]
  M1 PAM activity in words (relative to 14 or comparators): essentially equipotent to 14
